24 compounds from ChEMBL document CHEMBL1141092, “Synthesis of malarial plasmepsin inhibitors and prediction of binding modes by molecular dynamics simulations” (J Med Chem, 2005) can be followed below.

The target in one assay is Plasmepsin IV (Plasmodium falciparum 3D7, UniProt Q8IM16). Briefly: Inhibition constant against plasmepsin-4 of Plasmodium falciparum.
Another assay deals with Plasmepsin II (Plasmodium falciparum, UniProt P46925). Briefly: Inhibition constant against plasmepsin-2 of Plasmodium falciparum 10 min using 3 uM of DABCYL-Glu-Arg-Nle-Phe-Le u-Ser-Phe-Pro-EDANS as substrate. The method in brief:
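Pro-Plm II at 3 nM is self-activated by 40 min preincubation at room temperature in 100 mM sodium acetate pH 4.5, 10% glycerol, 0.01% Tween 20. Inhibitor in DMSO (1% final) is added before 3 µM FRET substrate, and the linear fluorescence increase is read over 10 min. IC50 is fitted to a competitive Langmuir isotherm and converted to Ki via IC50/(1+[S]/Km).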

A further assay addresses Plasmepsin I (Plasmodium falciparum, UniProt P39898). Briefly: Inhibition constant against plasmepsin-1 of Plasmodium falciparum, 10 min using 3 uM of DABCYL-Glu-Arg-Nle-Phe-Le u-Ser-Phe-Pro-EDANS as substrate. The method in brief:
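Recombinant Plm I, amount set to match Plm II catalytic activity, in 100 mM sodium acetate pH 4.5 with 10% glycerol and 0.01% Tween 20. DMSO inhibitor dilutions (1% final DMSO) are added, then 3 µM FRET substrate. Fluorescence rise is followed over a linear 10 min. IC50 comes from a Langmuir fit assuming competitive inhibition, and Ki = IC50/(1+[S]/Km), with Km from Michaelis–Menten.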

A further assay deals with Cathepsin D (Homo sapiens, UniProt P07339). Briefly: Inhibition constant against pro-cathepsin D (50 ng/mL) of human liver upon incubation at pH 4.5 for 10 min using DABCYL-Glu-Arg-Nle-Phe-Le u-Ser-Phe-Pro-EDANS as substrate. Put shortly: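 Human liver pro-Cat D at 50 ng/mL is activated for 20 min at 37 °C in 100 mM sodium acetate pH 4.5, 10% glycerol, 0.01% Tween 20. Inhibitor in DMSO (1% final) precedes 3 µM FRET substrate, and the fluorescence increase is followed over a linear 10 min. IC50 is from a competitive Langmuir fit, and Ki = IC50/(1+[S]/Km), with Km from Michaelis–Menten.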
Sequence of Cathepsin D (P07339 65-162 limits assumed): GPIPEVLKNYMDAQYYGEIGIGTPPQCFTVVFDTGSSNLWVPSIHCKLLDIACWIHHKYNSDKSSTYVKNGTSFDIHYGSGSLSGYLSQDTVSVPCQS
Sequence of Cathepsin D (P07339 169-412 limits assumed): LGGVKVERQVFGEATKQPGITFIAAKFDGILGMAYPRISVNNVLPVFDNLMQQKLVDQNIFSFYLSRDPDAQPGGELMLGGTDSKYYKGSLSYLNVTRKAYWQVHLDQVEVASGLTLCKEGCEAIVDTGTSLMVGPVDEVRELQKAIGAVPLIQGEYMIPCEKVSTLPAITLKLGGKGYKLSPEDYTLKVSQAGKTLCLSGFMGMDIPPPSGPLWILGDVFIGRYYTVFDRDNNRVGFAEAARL

Sequence of Plasmepsin IV (Q8IM16 whole entry): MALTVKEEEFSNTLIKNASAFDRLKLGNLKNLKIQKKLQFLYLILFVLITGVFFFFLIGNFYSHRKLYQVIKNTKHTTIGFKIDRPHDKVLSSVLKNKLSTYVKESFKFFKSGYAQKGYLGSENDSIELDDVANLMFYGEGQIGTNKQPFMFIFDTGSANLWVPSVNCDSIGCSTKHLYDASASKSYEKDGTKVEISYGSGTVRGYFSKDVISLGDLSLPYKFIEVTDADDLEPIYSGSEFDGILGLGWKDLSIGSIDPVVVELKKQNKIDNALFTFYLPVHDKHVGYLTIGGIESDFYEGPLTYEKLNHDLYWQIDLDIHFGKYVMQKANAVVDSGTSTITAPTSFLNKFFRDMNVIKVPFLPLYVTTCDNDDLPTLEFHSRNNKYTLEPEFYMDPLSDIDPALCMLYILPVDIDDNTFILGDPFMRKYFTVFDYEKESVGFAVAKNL
Sequence of Plasmepsin II (P46925 whole entry): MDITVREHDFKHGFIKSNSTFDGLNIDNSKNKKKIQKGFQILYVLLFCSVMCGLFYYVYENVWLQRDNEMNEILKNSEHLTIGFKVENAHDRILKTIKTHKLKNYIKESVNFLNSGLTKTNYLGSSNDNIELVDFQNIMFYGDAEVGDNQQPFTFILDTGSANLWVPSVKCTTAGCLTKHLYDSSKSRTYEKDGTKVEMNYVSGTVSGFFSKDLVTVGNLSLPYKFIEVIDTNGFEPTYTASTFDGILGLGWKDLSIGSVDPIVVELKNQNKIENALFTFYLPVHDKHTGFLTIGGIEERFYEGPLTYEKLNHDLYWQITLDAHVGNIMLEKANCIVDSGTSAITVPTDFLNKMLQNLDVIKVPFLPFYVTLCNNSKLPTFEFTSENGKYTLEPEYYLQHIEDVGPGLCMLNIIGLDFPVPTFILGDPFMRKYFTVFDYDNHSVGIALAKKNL
Sequence of Plasmepsin I (P39898 whole entry): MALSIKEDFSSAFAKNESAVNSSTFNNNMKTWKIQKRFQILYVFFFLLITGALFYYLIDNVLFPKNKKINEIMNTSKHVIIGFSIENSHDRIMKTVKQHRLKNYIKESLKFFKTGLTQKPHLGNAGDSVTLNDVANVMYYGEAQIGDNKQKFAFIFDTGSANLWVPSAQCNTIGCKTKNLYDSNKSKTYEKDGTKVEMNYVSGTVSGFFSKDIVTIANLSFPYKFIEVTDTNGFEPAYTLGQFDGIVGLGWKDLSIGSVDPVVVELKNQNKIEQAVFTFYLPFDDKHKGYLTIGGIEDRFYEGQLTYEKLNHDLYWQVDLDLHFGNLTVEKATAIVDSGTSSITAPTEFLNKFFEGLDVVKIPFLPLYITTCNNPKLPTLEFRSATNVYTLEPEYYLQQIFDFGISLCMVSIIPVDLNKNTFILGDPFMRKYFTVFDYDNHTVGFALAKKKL

Broadly, the Ki is the equilibrium dissociation constant of an inhibitor or competing ligand from its target. A low value points to tighter binding. The compound `C=CCO[C@@H](C(=O)N[C@H]1c2ccccc2C[C@H]1O)[C@H](O)[C@@H](O)[C@@H](OCC=C)C(=O)N[C@H]1c2ccccc2C[C@H]1O` returned an inhibition constant Ki at Plasmepsin IV greater than 5 µM.

As to `O=C(CCc1c[nH]c2ccccc12)NNC(=O)[C@H](OC/C=C/Br)[C@H](O)[C@@H](O)[C@@H](OC/C=C/Br)C(=O)N[C@H]1c2ccccc2C[C@H]1O`, the Ki at Plasmepsin II was 0.006 µM; at Plasmepsin I, 0.019 µM; at Cathepsin D it was greater than 6 µM.

Regarding `O=C(N[C@H]1c2ccccc2C[C@H]1O)[C@H](OC/C=C/Br)[C@H](O)[C@@H](O)[C@@H](OC/C=C/Br)c1nnc(CCc2ccccc2)o1`, the results for the Ki at Plasmepsin II, at Plasmepsin I and on Cathepsin D were 2.9 µM, greater than 3 µM and greater than 6 µM, respectively.

Regarding `CC(=O)c1ccc(/C=C/CO[C@@H](C(=O)NNC(=O)CCc2ccccc2)[C@H](O)[C@@H](O)[C@@H](OC/C=C/c2ccc(C(C)=O)cc2)C(=O)N[C@H]2c3ccccc3C[C@H]2O)cc1`, the Ki worked out at 0.145 µM on Plasmepsin II, 0.038 µM at Plasmepsin I and 1.2 µM on Cathepsin D.

In the case of `O=C(N[C@H]1c2ccccc2C[C@H]1O)[C@H](OC/C=C/Br)[C@H](O)[C@@H](O)[C@@H](OC/C=C/Br)c1nnc(CCCc2ccccc2)o1`, the Ki at Plasmepsin II was 2.3 µM; on Plasmepsin I, 1.6 µM; on Cathepsin D it was greater than 6 µM.

Turning to `CC(C)(C)c1ccc(-c2nnc([C@H](OC/C=C/Br)[C@H](O)[C@@H](O)[C@@H](OC/C=C/Br)C(=O)N[C@H]3c4ccccc4C[C@H]3O)o2)cc1`, the Ki on Plasmepsin II was greater than 5 µM; at Plasmepsin I, greater than 3 µM; on Cathepsin D, greater than 6 µM.

For `Cc1nnc([C@H](OC/C=C/Br)[C@H](O)[C@@H](O)[C@@H](OC/C=C/Br)c2nnc(C)o2)o1`, the Ki on Plasmepsin II is greater than 5 µM; on Plasmepsin I it was greater than 3 µM; on Cathepsin D, greater than 6 µM.

Consider `Cc1n[nH]c([C@H](OC/C=C/Br)[C@H](O)[C@@H](O)[C@@H](OC/C=C/Br)C(=O)N[C@H]2c3ccccc3C[C@H]2O)n1`, for which the inhibition constant Ki at Plasmepsin II was greater than 5 µM; on Plasmepsin I, greater than 3 µM; on Cathepsin D, greater than 6 µM.

Turning to `Cc1nnc([C@H](OC/C=C/Br)[C@H](O)[C@@H](O)[C@@H](OC/C=C/Br)C(=O)N[C@H]2c3ccccc3C[C@H]2O)o1`, the inhibition constant (Ki) at Plasmepsin II was greater than 5 µM; on Plasmepsin I it was greater than 3 µM; on Cathepsin D, greater than 6 µM.

As for `CC(C)(C)c1ccc(-c2nnc([C@H](OC/C=C/Br)[C@H](O)[C@@H](O)[C@@H](OC/C=C/Br)c3nnc(-c4ccc(C(C)(C)C)cc4)o3)o2)cc1`, the Ki at Plasmepsin IV was 0.035 µM; on Plasmepsin II, greater than 5 µM; on Plasmepsin I, greater than 3 µM; at Cathepsin D, greater than 6 µM.

For the compound `O=C(CCc1ccccc1)NNC(=O)[C@H](OC/C=C/c1ccc2c(c1)OCO2)[C@H](O)[C@@H](O)[C@@H](OC/C=C/c1ccc2c(c1)OCO2)C(=O)N[C@H]1c2ccccc2C[C@H]1O`, the Ki at Plasmepsin II turned out to be 0.011 µM; at Plasmepsin I, 0.006 µM; on Cathepsin D, 0.8 µM.

`O=C(N[C@H]1c2ccccc2C[C@H]1O)[C@H](OC/C=C/Br)[C@H](O)[C@@H](O)[C@@H](OC/C=C/Br)c1nnc(Cc2ccccc2)o1`: the Ki at Plasmepsin II is 2.1 µM; at Plasmepsin I, greater than 3 µM; on Cathepsin D, greater than 6 µM.

On to `C=CCO[C@@H](C(=O)NNC(=O)CCc1ccccc1)[C@H](O)[C@@H](O)[C@@H](OCC=C)C(=O)N[C@H]1c2ccccc2C[C@H]1O`, for which the results for the Ki on Plasmepsin II, at Plasmepsin I and on Cathepsin D were 0.161 µM, 0.124 µM and greater than 6 µM, respectively.

As to `O=C(Cc1ccccc1)NNC(=O)[C@H](OC/C=C/Br)[C@H](O)[C@@H](O)[C@@H](OC/C=C/Br)C(=O)N[C@H]1c2ccccc2C[C@H]1O`, the results for the Ki at Plasmepsin II, on Plasmepsin I and at Cathepsin D were 0.014 µM, 0.031 µM and greater than 6 µM, respectively.

Turning to `CC(C)(C)c1ccc(C(=O)NNC(=O)[C@H](OC/C=C/Br)[C@H](O)[C@@H](O)[C@@H](OC/C=C/Br)C(=O)NNC(=O)c2ccc(C(C)(C)C)cc2)cc1`, the Ki on Plasmepsin IV stood at 0.478 µM; on Plasmepsin II, 1.5 µM; at Plasmepsin I, 1.84 µM; at Cathepsin D it was 3 µM.

Turning to `CC(=O)NNC(=O)[C@H](OC/C=C/Br)[C@H](O)[C@@H](O)[C@@H](OC/C=C/Br)C(=O)NNC(C)=O`, the results for the Ki on Plasmepsin II, on Plasmepsin I and at Cathepsin D were greater than 5 µM, greater than 3 µM and greater than 6 µM, respectively.

In the case of `CC(=O)NNC(=O)[C@H](OC/C=C/Br)[C@H](O)[C@@H](O)[C@@H](OC/C=C/Br)C(=O)N[C@H]1c2ccccc2C[C@H]1O`, the Ki is 0.359 µM at Plasmepsin II, 0.698 µM at Plasmepsin I and greater than 6 µM at Cathepsin D.

For the compound `O=C(NNC(=O)[C@H](OC/C=C/Br)[C@H](O)[C@@H](O)[C@@H](OC/C=C/Br)C(=O)N[C@H]1c2ccccc2C[C@H]1O)c1ccccc1`, the Ki was 0.168 µM on Plasmepsin II, 0.261 µM at Plasmepsin I and greater than 6 µM at Cathepsin D.

As to `O=C(CCCc1ccccc1)NNC(=O)[C@H](OC/C=C/Br)[C@H](O)[C@@H](O)[C@@H](OC/C=C/Br)C(=O)N[C@H]1c2ccccc2C[C@H]1O`, the Ki at Plasmepsin II is 0.01 µM; on Plasmepsin I it was 0.011 µM; on Cathepsin D, greater than 6 µM.

As to `O=C(CCN1CCOCC1)NNC(=O)[C@H](OC/C=C/Br)[C@H](O)[C@@H](O)[C@@H](OC/C=C/Br)C(=O)N[C@H]1c2ccccc2C[C@H]1O`, the values for the Ki at Plasmepsin II, on Plasmepsin I and at Cathepsin D were 1.3 µM, 2 µM and greater than 6 µM, respectively.

Take `O=C(N[C@H]1c2ccccc2C[C@H]1O)[C@H](OC/C=C/Br)[C@H](O)[C@@H](O)[C@@H](OC/C=C/Br)c1nnc(-c2ccccc2)o1`: the figures for the Ki on Plasmepsin II, on Plasmepsin I and at Cathepsin D were 3.4 µM, greater than 3 µM and greater than 6 µM, respectively.

As to `CC(C)(C)c1ccc(C(=O)NNC(=O)[C@H](OC/C=C/Br)[C@H](O)[C@@H](O)[C@@H](OC/C=C/Br)C(=O)N[C@H]2c3ccccc3C[C@H]2O)cc1`, the figures for the Ki on Plasmepsin II, at Plasmepsin I and at Cathepsin D were 0.142 µM, 0.198 µM and greater than 6 µM, respectively.

As for `O=C(CCc1ccccc1)NNC(=O)[C@H](OC/C=C/Br)[C@H](O)[C@@H](O)[C@@H](OC/C=C/Br)C(=O)N[C@H]1c2ccccc2C[C@H]1O`, the Ki at Plasmepsin II is 0.007 µM; at Plasmepsin I it was 0.009 µM; on Cathepsin D, greater than 6 µM.

`CN1CCN(CCC(=O)NNC(=O)[C@H](OC/C=C/Br)[C@H](O)[C@@H](O)[C@@H](OC/C=C/Br)C(=O)N[C@H]2c3ccccc3C[C@H]2O)CC1`: the Ki is 0.586 µM on Plasmepsin II, 1.09 µM at Plasmepsin I and greater than 6 µM on Cathepsin D.
